# Results as given in PubChem BioAssay AID1451 (NMMLSC, 2008).
# Some of the results follow. Values without a mark were called inactive.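 How the source made its calls: active means inhibition of pump activity above 50%; inactive means the rest.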
# Target: ATP-dependent translocase ABCB1 (Homo sapiens) (UniProt P08183)
# Test: blockers of ABCB1-mediated dye efflux – cell-based, single point, ABCG2 counter-screen, confirmation (AID 1451);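 further: 0% = DMSO and 100% = nicardipine full pump inhibition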
# Conditions: CCRF-Adr cells, JC-1 efflux, flow cytometry; at 6.6 µM; hits give high values
# In short: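 Assay system: ABCB1-expressing CCRF-Adr cells / Compound dosing: single test-compound dose, 6.6 µM final / Schedule: 10 min exposure, 25 °C / Technique: high-throughput flow cytometry, JC-1 green emission 530 ± 20 nm / Read-out basis: % pump inhibition from median JC-1 fluorescence, autofluorescence-corrected, scaled between controls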
# ATP-dependent translocase ABCB1 (Homo sapiens), sequence (P08183 whole entry, looked up): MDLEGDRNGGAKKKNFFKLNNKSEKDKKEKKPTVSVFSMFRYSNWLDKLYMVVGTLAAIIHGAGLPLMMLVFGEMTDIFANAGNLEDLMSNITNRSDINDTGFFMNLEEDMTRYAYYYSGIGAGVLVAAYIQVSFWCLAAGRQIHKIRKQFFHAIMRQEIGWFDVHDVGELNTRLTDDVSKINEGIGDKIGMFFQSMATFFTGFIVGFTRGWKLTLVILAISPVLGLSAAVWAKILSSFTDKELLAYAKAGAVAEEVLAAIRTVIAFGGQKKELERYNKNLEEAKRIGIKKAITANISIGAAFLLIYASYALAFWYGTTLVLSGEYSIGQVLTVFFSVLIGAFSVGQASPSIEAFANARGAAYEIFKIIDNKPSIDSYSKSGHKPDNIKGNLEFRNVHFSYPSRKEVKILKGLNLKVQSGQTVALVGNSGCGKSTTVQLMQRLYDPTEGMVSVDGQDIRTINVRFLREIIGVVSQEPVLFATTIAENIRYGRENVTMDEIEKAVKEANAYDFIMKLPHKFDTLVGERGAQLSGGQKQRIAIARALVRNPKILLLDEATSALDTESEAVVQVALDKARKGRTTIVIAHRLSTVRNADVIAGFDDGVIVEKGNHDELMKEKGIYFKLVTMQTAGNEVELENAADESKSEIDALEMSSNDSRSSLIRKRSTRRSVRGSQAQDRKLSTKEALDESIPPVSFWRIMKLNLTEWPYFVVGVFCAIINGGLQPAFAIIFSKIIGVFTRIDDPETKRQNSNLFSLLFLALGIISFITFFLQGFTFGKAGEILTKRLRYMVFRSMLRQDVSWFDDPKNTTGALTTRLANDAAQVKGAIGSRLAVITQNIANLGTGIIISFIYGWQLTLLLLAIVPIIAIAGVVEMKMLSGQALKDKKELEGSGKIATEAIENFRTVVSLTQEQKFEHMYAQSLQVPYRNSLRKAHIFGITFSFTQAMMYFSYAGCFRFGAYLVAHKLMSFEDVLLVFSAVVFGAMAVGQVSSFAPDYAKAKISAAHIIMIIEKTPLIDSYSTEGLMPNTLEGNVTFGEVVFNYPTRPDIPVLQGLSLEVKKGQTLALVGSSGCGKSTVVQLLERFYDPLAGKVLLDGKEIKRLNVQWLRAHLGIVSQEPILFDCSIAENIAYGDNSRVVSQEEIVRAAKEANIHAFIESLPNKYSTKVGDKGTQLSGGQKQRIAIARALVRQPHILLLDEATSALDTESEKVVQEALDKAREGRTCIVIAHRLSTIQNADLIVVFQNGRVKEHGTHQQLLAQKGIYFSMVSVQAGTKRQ
compound,measurement,value
COC(=O)COc1cc(C)cc2oc(=O)c3c(c12)CCCC3,inhibition,1.84%
